Measurements from different studies.
Cell line: PC-3
Effect on: cell growth or viability

| SMILES | test | setting | measurement | value |
| --- | --- | --- | --- | --- |
| COc1ccc(-c2cc(-c3ccc(Br)cc3)c3c(=O)n(C)c(=O)n(C)c3n2)cc1 | MTT | 48 h | IC50 | 8.58 µM |
| Cc1nc(NC(=O)N2CCC[C@H]2C(N)=O)sc1-c1ccnc(C(C)(C)C(F)(F)F)c1 | MTT | – | IC50 | 47.7 µM |
| CCCOc1ccc2c(C)c(CC)c(=O)oc2c1C | MTT | 125 µg/mL | viability | 56.8% |
| Cc1nc(Nc2ccc3c(c2)C(C)(C)C(=O)N3)c2ccccc2n1 | MTT | – | IC50 | 34.3 µM |
| COc1ccc(-c2cc(-c3cc(OC)ccc3OC)c3c(=O)n(C)c(=O)n(C)c3n2)cc1 | MTT | 48 h | IC50 | 24.6 µM |
| C=CCOc1ccc2c(C)c(CC)c(=O)oc2c1C | MTT | 125 µg/mL | viability | 95.8% |
| Cc1nc(Nc2ccc3c(c2)/C(=C/c2ccccc2)C(=O)N3C)c2ccccc2n1 | MTT | – | IC50 | 18.7 µM |
| CCc1c(C)c2ccc(OCC(=O)NNC(=S)Nc3ccccc3)c(C)c2oc1=O | MTT | 500 µg/mL | viability | 2.61% |
| COc1cc2ncnc(N(C)c3ccc4c(c3)/C(=C/c3ccccc3)C(=O)N4C)c2cc1OC (mixture of isomers) | MTT | – | IC50 | 39.2 µM |
| COc1ccc(-c2cc(-c3c(OC)cccc3OC)c3c(=O)n(C)c(=O)n(C)c3n2)cc1 | MTT | 48 h | IC50 | 18.6 µM |
| Nc1n[nH]c2nc(-c3cccc(O)c3)cc(-c3cc4cc(Cl)ccc4nc3N3CCOCC3)c12 | MTT | 72 h | IC50 | 0.166 µM |
| Cc1ccc(-c2cc(-c3ccc(N(C)C)cc3)c3c(=O)n(C)c(=O)n(C)c3n2)cc1 | MTT | 48 h | IC50 | 21.5 µM |
| CC(=NNC(=O)COc1ccc2c(C)c(Cc3ccccc3)c(=O)oc2c1C)c1ccc(Br)cc1 | MTT | 250 µg/mL | viability | 3.08% |
| C=CC(=O)c1cccnc1Nc1cccc(C(F)(F)F)c1 | SRB | 48 h | GI50 | 11.4 µM |
| Cc1c(Cc2ccccc2)c(=O)oc2c(C)c(OCC(=O)NN=Cc3ccc(Cl)cc3)ccc12 | MTT | 1000 µg/mL | viability | 2.23% |
| C=CC(=O)c1cccnc1Nc1cc(C(F)(F)F)ccc1OC | SRB | 48 h | GI50 | 5.58 µM |
| COc1ccc(-c2cc(-c3ccc(Cl)cc3)c3c(=O)[nH]c(=O)[nH]c3n2)cc1 | MTT | 48 h | IC50 | 5.24 µM |
